Test results from ChEMBL document CHEMBL3351887, “'Click' assembly of glycoclusters and discovery of a trehalose analogue that retards Aβ40 aggregation and inhibits Aβ40-induced neurotoxicity” (Bioorg Med Chem Lett, 2014).

Columns and labels:
[1] = molecular target: Amyloid-beta precursor protein (Homo sapiens) (UniProt P05067); assay: Inhibition of amyloid beta-40 aggregation (unknown origin) assessed as extension of lag phase of Abeta40 aggregation by ThT fluorescence assay
Outline: (§1)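 Monomer-rich Aβ40 (35 µM, supernatant after NaOH dissolution, sonication and ultracentrifugation) was incubated with 10 nM–100 µM compound in 20 mM phosphate buffer pH 7.4 (I 0.15 M), with 20 µM ThT and 0.007% NaN3, quiescent at 37 °C. Fluorescence (ex 440, em 480 nm) was read every 5 min. Lag time came from an empirical sigmoidal nonlinear-regression fit; mean ± SE of four independent experiments.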

[2] = molecular target: Amyloid-beta precursor protein (Homo sapiens) (UniProt P05067); assay: Inhibition of amyloid beta-40 aggregation (unknown origin) assessed as extension of lag phase of Abeta40 aggregation at 100 uM by ThT fluorescence assay; design: scale not given: the % may be the effect or the level left; outline: as §1

Chain of Amyloid-beta precursor protein (Homo sapiens) (P05067 whole entry): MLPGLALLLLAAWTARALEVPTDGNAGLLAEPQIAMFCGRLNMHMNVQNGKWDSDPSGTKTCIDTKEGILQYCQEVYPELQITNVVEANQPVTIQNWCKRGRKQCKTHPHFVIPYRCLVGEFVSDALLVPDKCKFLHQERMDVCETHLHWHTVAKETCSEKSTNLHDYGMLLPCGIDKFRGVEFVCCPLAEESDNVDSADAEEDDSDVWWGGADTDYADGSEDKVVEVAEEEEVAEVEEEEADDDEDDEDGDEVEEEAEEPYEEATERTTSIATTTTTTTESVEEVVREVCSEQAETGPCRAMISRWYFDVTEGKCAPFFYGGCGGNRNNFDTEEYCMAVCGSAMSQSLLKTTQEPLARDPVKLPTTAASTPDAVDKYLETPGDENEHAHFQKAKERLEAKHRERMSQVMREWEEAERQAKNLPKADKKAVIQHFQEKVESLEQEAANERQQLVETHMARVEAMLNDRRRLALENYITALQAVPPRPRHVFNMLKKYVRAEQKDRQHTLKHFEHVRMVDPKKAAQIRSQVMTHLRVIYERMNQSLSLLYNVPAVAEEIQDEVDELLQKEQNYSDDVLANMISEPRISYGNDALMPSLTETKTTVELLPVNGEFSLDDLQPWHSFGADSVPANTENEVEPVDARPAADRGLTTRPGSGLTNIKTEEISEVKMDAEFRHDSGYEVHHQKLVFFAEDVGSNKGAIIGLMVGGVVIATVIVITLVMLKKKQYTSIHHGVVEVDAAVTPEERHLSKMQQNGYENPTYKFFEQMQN

Structure (SMILES)	inhibition [1]	Activity [2]
OC[C@H]1O[C@@H](n2cc(COCC(COCc3cn([C@@H]4O[C@H](CO)[C@@H](O)[C@H](O)[C@H]4O)nn3)(COCc3cn([C@@H]4O[C@H](CO)[C@@H](O)[C@H](O)[C@H]4O)nn3)COCC(COCc3cn([C@@H]4O[C@H](CO)[C@@H](O)[C@H](O)[C@H]4O)nn3)(COCc3cn([C@@H]4O[C@H](CO)[C@@H](O)[C@H](O)[C@H]4O)nn3)COCc3cn([C@@H]4O[C@H](CO)[C@@H](O)[C@H](O)[C@H]4O)nn3)nn2)[C@H](O)[C@@H](O)[C@@H]1O	Dose-dependent effect	28%
OC[C@H]1O[C@@H](n2cc(COCC(COCc3cn([C@@H]4O[C@H](CO)[C@H](O)[C@H](O)[C@H]4O)nn3)(COCc3cn([C@@H]4O[C@H](CO)[C@H](O)[C@H](O)[C@H]4O)nn3)COCC(COCc3cn([C@@H]4O[C@H](CO)[C@H](O)[C@H](O)[C@H]4O)nn3)(COCc3cn([C@@H]4O[C@H](CO)[C@H](O)[C@H](O)[C@H]4O)nn3)COCc3cn([C@@H]4O[C@H](CO)[C@H](O)[C@H](O)[C@H]4O)nn3)nn2)[C@H](O)[C@@H](O)[C@H]1O	Dose-dependent effect	28%
